The subject of series [1] is Cricetinae gen. sp. The series is described as follows: Inhibition of HNE-induced lung hemorrhage in hamsters after oral administration of 30 mg/kg followed by intratracheal instillation of HNE (10 U/lung). Type of series: functional. Summed up:
(§1)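 Hamsters (n = 6-10) were dosed orally 1 h before intratracheal instillation of HNE (10 U/lung). The read-out was inhibition of the HNE-induced lung hemorrhage.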

Series [2] relates to Cricetinae gen. sp. The series is described as follows: Inhibition of HNE-induced lung hemorrhage in hamsters after oral administration followed by intratracheal instillation of HNE (10 U/lung). It is filed as functional. Summed up:
as §1

The next series addresses T1, Neutrophil elastase (Homo sapiens, UniProt P08246).
T1 sequence (P08246 whole entry): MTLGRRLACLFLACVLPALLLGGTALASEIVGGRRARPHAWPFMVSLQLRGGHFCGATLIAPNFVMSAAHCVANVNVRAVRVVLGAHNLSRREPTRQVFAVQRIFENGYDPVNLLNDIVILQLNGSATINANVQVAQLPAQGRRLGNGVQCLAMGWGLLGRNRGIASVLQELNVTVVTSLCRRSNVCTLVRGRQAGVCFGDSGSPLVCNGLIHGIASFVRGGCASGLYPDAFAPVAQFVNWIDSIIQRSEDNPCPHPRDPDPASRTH
The series is described as follows: Binding constant derived from inhibition of elastase catalyzed hydrolysis of synthetic substrate.

Series [3] can be described thus: Solubility was determined at a pH of 1.2 using first fluid (JP13th). Conditions: pH 1.2. It is filed as physicochemical. Summed up: (§2)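 Solubility was measured in μg/mL in four vehicles: JP13th first fluid (pH ca. 1.2), 1/14 M phosphate citrate buffer (pH ca. 4.0), physiological saline (pH ca. 5.5) and 1/14 M phosphate buffer (pH ca. 7.4).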
Series [4] can be described thus: Solubility was determined at a pH of […] using 1/14 M phosphate buffer. It is filed as physicochemical. Conditions: pH 7.4.
Series [5] is described as follows: Solubility was determined at a pH of 5.5 using physiological saline. Type of series: physicochemical. The following applies: pH 5.5. Summed up:
as §2

Series [6] can be described thus: Half life after administering orally a dose of 3 mg/kg. It is filed as ADME, organism-based. More on the design: dose 3 mg/kg, route oral. The following applies: rat, in vivo, po. Summed up:
(§3)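 Unchanged drug measured in plasma over 0–24 h after dosing. Cmax recorded over 0–24 h, with Tmax as the time of Cmax. Half-life determined over 6–24 h after dosing. Mean ± SD, n = 4.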

Series [7] is described as follows: Pharmacokinetic parameter AUC was evaluated intravenous administration of 3 mg/kg. It is filed as ADME, organism-based. More on the design: dose 3 mg/kg, route intravenous. The following applies: rat, in vivo. Summed up:
(§4)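 Oral dosing as a suspension in 0.5% CMC; intravenous dosing as a solution in 35% HP-β-CD. Unchanged drug measured in plasma over 0–24 h after dosing. AUC is the integrated area under the concentration versus time curve. Oral bioavailability is taken from the […]. Mean ± SD, n = 4 (n = 3 for some i.v. groups).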

The nature of series [8]: Maximum concentration of […] drug in plasma recorded in the period of 0-24 hr after administering orally a dose of 1 mg/kg to a fasting rat. More on the design: dose 1 mg/kg, route oral. It is filed as ADME, organism-based. Conditions: po. Summed up:
as §3

The nature of series [9]: Half life after administering intravenously a dose of 3 mg/kg. The following applies: rat, in vivo, iv.
Series [10] can be described thus: Time of maximum concentration of the drug when administered orally a dose of 1 mg/kg to a fasting rat. Conditions: in vivo, po. It is filed as ADME, organism-based. More on the design: dose 1 mg/kg, route oral. Summed up: as §3
Series [11] is described as follows: Pharmacokinetic parameter AUC was evaluated when a dose of 1 mg/kg is administered orally to a fasting rat. Type of series: ADME, organism-based. More on the design: dose 1 mg/kg, route oral. Conditions: in vivo, po. Summed up:
as §4

Series [12] is described as follows: Bioavailability was evaluated when a dose of 3 mg/kg was administered orally to a fasting rat. It is filed as ADME, organism-based. The following applies: in vivo, po. Summed up:
as §4

The nature of series [13]: Maximum concentration of […] drug in plasma recorded in the period of 0-24 hr after administering orally a dose of 3 mg/kg to a fasting rat. Type of series: ADME, organism-based. More on the design: dose 3 mg/kg, route oral. The following applies: po. Summed up: as §3
Series [14] can be described thus: Half life after administering orally a dose of 3 mg/kg to a fasting rat. Type of series: ADME, organism-based. More on the design: dose 3 mg/kg, route oral. Conditions: in vivo, po. Summed up:
as §3

Series [15] in a line: Half life after the administered orally a dose of 1 mg/kg to a fasting rat. It is filed as ADME, organism-based. More on the design: dose 1 mg/kg, route oral. Conditions: in vivo, po. Summed up:
as §3

The nature of series [16]: Maximum concentration of […] drug in plasma recorded in the period of 0-24 hr after administering orally a dose of 3 mg/kg. It is filed as ADME, organism-based. More on the design: dose 3 mg/kg, route oral. The following applies: rat, po. Summed up: as §3
The nature of series [17]: Half life after administering orally a dose of 10 mg/kg to a fasting rat. It is filed as ADME, organism-based. More on the design: dose 10 mg/kg, route oral. The following applies: in vivo, po. Summed up:
as §3

Series [18] can be described thus: Pharmacokinetic parameter AUC was evaluated when a dose of 30 mg/kg is administered orally. It is filed as ADME, organism-based. More on the design: dose 30 mg/kg, route oral. The following applies: rat, in vivo, po. Summed up: as §4
Series [19] is described as follows: Pharmacokinetic parameter AUC was evaluated when a dose of 3 mg/kg is administered orally. Type of series: ADME, organism-based. More on the design: dose 3 mg/kg, route oral. The following applies: rat, in vivo, po.
The nature of series [20]: Time of maximum concentration of the drug when administered orally a dose of 30 mg/kg. Type of series: ADME, organism-based. More on the design: dose 30 mg/kg, route oral. The following applies: rat, in vivo, po. Summed up: as §3
A short description of series [21]: Pharmacokinetic parameter AUC was evaluated when a dose of 10 mg/kg is administered orally to a fasting rat. It is filed as ADME, organism-based. More on the design: dose 10 mg/kg, route oral. Conditions: in vivo, po. Summed up: as §4
Series [22] in a line: Half life after administering orally a dose of 30 mg/kg. Conditions: rat, in vivo, po. More on the design: dose 30 mg/kg, route oral. It is filed as ADME, organism-based. Summed up:
as §3

Series [23] can be described thus: Maximum concentration of […] drug in plasma recorded in the period of 0-24 hr after administering orally a dose of 10 mg/kg to a fasting rat. It is filed as ADME, organism-based. More on the design: dose 10 mg/kg, route oral. The following applies: po. Summed up:
as §3

Series [24] in a line: Time of maximum concentration of the drug when administered orally at dose of 3 mg/kg. It is filed as ADME, organism-based. More on the design: dose 3 mg/kg, route oral. Conditions: rat, in vivo, po. Summed up:
as §3

Series [25] in a line: Time of maximum concentration of the drug when administered orally a dose of 3 mg/kg to a fasting rat. Type of series: ADME, organism-based. More on the design: dose 3 mg/kg, route oral. Conditions: in vivo, po. Summed up: as §3
Series [26] in a line: Maximum concentration of […] drug in plasma recorded in the period of 0-24 hr after administering orally a dose of 30 mg/kg. More on the design: dose 30 mg/kg, route oral. It is filed as ADME, organism-based. Conditions: rat, po. Summed up:
as §3

Series [27] in a line: Bioavailability was evaluated when a dose of 3 mg/kg was administered orally. It is filed as ADME, organism-based. The following applies: rat, in vivo, po. Summed up:
as §4

A short description of series [28]: Time of maximum concentration of the drug when administered orally a dose of 10 mg/kg to a fasting rat. The following applies: in vivo, po. It is filed as ADME, organism-based. More on the design: dose 10 mg/kg, route oral. Summed up: as §3
Series [29] can be described thus: Pharmacokinetic parameter AUC was evaluated when a dose of 3 mg/kg is administered orally to a fasting rat. Conditions: in vivo, po. Type of series: ADME, organism-based. More on the design: dose 3 mg/kg, route oral.

This is an account of results in ChEMBL document CHEMBL1134847, “Development of orally active nonpeptidic inhibitors of human neutrophil elastase” (J Med Chem, 2001).

≈ marks a conversion by molar mass, not a printed value.

`CCCCc1nnc(C(=O)[C@@H](NC(=O)Cn2c(-c3ccc(F)cc3)ncc(N)c2=O)C(C)C)o1` returned an inhibition in vivo at 30 mg/kg in the series with Cricetinae gen. sp. [1] of 63%.
In the series on Cricetinae gen. sp. [2], `CC(C)[C@H](NC(=O)Cn1c(-c2ccc(F)cc2)nccc1=O)C(=O)c1nnc(C(C)(C)C)o1` registered an ED50 of 6.8 mg/kg.
Still for that read-out and setting: for `CC(C)[C@H](NC(=O)Cn1c(-c2ccc(F)cc2)nccc1=O)C(=O)c1nnc(C2(C)CC2)o1` the value was 5.5 mg/kg.
As for `CC(C)OC(=O)N1c2ccccc2C[C@H]1C(=O)N[C@H](C(=O)c1nnc(C(C)(C)C)o1)C(C)C`, on Neutrophil elastase, the affinity corresponds to a Ki of 114 nM.
In the series on Cricetinae gen. sp. [1], `CC(C)[C@H](NC(=O)[C@@H]1Cc2ccccc2N1C(=O)[C@@H](NC(=O)c1cccnc1)C(C)C)C(=O)c1nnc(C(C)(C)C)o1` had an inhibition in vivo at 30 mg/kg of 36%. The compound further came in with a Ki on Neutrophil elastase of 5.1 nM.
Take `CC(C)[C@H](NC(=O)Cn1c(-c2ccccc2)ncc(N)c1=O)C(=O)c1nnc(C(C)(C)C)o1`: the results for the solubility in series [3], in series [4] and in series [5] were greater than 2000 µg/mL, 310 µg/mL (≈ 685 µM) and 1010 µg/mL (≈ 2230 µM), respectively.
With `CC(C)[C@H](NC(=O)Cn1c(-c2ccc(F)cc2)ncc(N)c1=O)C(=O)c1nnc(-c2cccnc2)o1`, the inhibition in vivo at 30 mg/kg in the series with Cricetinae gen. sp. [1] stood at 0%.
Same read-out and setting: the same measure for `CC(C)[C@H](NC(=O)CN1C(=O)N[C@H](C(C)C)C1=O)C(=O)c1nnc(C(C)(C)C)o1`: 0%.
Take `CC(C)[C@H](NC(=O)CN1C(=O)CN=C(c2ccc(Cl)cc2)c2ccccc21)C(=O)c1nnc(C(C)(C)C)o1`: testing at 30 mg/kg with Cricetinae gen. sp. [1] gave an inhibition in vivo of 22%. Besides, affinity on Neutrophil elastase was put at a Ki of 57.8 nM.
For `CC(C)[C@H](NC(=O)CN1C(=O)N[C@H](Cc2c[nH]c3ccccc23)C1=O)C(=O)c1nnc(C(C)(C)C)o1`, the inhibition in vivo at 30 mg/kg with Cricetinae gen. sp. [1] was determined as 22%.
`Cc1nnc(C(=O)[C@@H](NC(=O)Cn2c(-c3ccc(F)cc3)ncc(N)c2=O)C(C)C)o1` returned an inhibition in vivo at 30 mg/kg in the series on Cricetinae gen. sp. [1] of 47%.
Same read-out and setting: for `CC(C)[C@H](NC(=O)Cn1c(-c2cccnc2)ncc(N)c1=O)C(=O)c1nnc(C(C)(C)C)o1` the value was 6%.
Take `CC(C)C(NC(=O)Cn1c(-c2ccccc2)ncc(N)c1=O)C(=O)c1nnc(C(C)(C)C)o1` (stereo unspecified): the half-life was 300 min in series [6]; 180 min in series [9]; 270 min in [14]; 306 min in series [15]; 444 min in series [17]; 522 min in series [22]. Moreover, the AUC was determined as 1930 ng·h/mL in [7]; 230 ng·h/mL in series [11]; 3050 ng·h/mL in [18]; 760 ng·h/mL in series [19]; 2130 ng·h/mL in [21]; 976 ng·h/mL in series [29]. Also, the Cmax came out at 115 ng/mL in series [8]; 257 ng/mL in [13]; 174 ng/mL in series [16]; 351 ng/mL in [23]; 527 ng/mL in series [26]. In addition, the Tmax in series [10] amounted to 18.6 min; in [20], 26.4 min; in series [24] it was 1.1 h; in [25], 37.8 min; in series [28] it was 18.6 min. Besides, the bioavailability is 50.5% in [12] and 39.4% in series [27]. This compound displayed an ED50 in the series with Cricetinae gen. sp. [2] of 5.1 mg/kg.
`CC(C)OC(=O)N1Cc2ccccc2C[C@H]1C(=O)N[C@H](C(=O)c1nnc(C(C)(C)C)o1)C(C)C` registered an inhibition in vivo at 30 mg/kg with Cricetinae gen. sp. [1] of 0%. Further, at Neutrophil elastase, the Ki was 725 nM.
Turning to `CC(C)C(NC(=O)Cn1c(-c2ccc(F)cc2)ncc(N)c1=O)C(=O)c1nnc(C(C)(C)C)o1` (stereo unspecified), it took a dose of 10 mg/kg to reach the 50% effect level with Cricetinae gen. sp. [2] (ED50).
`CC(C)[C@H](NC(=O)[C@@H]1Cc2ccccc2CN1C(=O)[C@@H](NC(=O)c1cccnc1)C(C)C)C(=O)c1nnc(C(C)(C)C)o1` showed a Ki at Neutrophil elastase of 1.66 nM. Moreover, in the series on Cricetinae gen. sp. [2], the ED50 was found to be 14.2 mg/kg.
